Results: ChEMBL document CHEMBL5360548, “Fatty acids as molecular carriers in cleavable antifungal conjugates” (Eur J Med Chem, 2023)
≈ marks a conversion by molar mass, not a printed value. Calls of active or inactive are those of the source. No cut-off for these calls is given here.

Assays:
[1] = Induction of hemolysis in human RBC incubated for 30 mins by absorbance based microplate reader analysis; assay type: toxicity, cell-based, Erythrocyte; details: human red blood cells (erythrocytes)
Outline: (§1)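 Human erythrocytes at 2 × 10^7 cells mL-1 in saline, exposed to two-fold dilutions from DMSO stocks (final 200–0.4 µg mL-1), 37 °C, 30 min, then centrifuged. Hemoglobin in supernatant read at A540. Percent hemolysis scaled between DMSO (0%) and Triton X-100 (100%) controls. EH50 interpolated as the concentration giving 50% of the positive-control A540.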

Pichia kudriavzevii = assay: Antifungal activity Candida krusei DSM 6128 by two-fold dilution method; assay type: functional
Outline: (§2)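 Serial two-fold broth microdilution MIC per CLSI M27-A3, in RPMI-1640 without bicarbonate, with L-glutamine, 2% glucose and 3.45% MOPS, pH 7.0. Conjugates tested at 512–1 µg mL-1, 5-FC at 64–0.125 µg mL-1. Strains maintained at 30 °C in YPD medium and stored on YPD agar.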

Candida albicans [2] = assay: Antifungal activity Candida albicans ATCC 10231 by two-fold dilution method; assay type: functional; outline: as §2
Nakaseomyces glabratus = assay: Antifungal activity Candida glabrata DSM 11226 by two-fold dilution method; assay type: functional; outline: as §2
Candida parapsilosis = assay: Antifungal activity Candida parapsilosis DSM 5784 by two-fold dilution method; assay type: functional; details: Lodderomyces parapsilosis; outline: as §2
Debaryomyces hansenii = assay: Antifungal activity Candida famata DSM 3428 by two-fold dilution method; assay type: functional; outline: as §2
Diutina rugosa = assay: Antifungal activity Candida rugosa DSM 2031 by two-fold dilution method; assay type: functional; outline: as §2
Kluyveromyces marxianus = assay: Antifungal activity Candida pseudotropicalis KKP 324 by two-fold dilution method; assay type: functional; outline: as §2
[3] = Induction of hemolysis in human RBC at upto 200 ug/ml incubated for 30 mins by absorbance based microplate reader analysis relative to control; assay type: toxicity, cell-based, Erythrocyte; details: human red blood cells (erythrocytes), up to 200 µg/mL; outline: as §1
[4] = test system: Meyerozyma guilliermondii; assay: Antifungal activity Candida guilliermondii DSM 11947 by two-fold dilution method; assay type: functional; outline: as §2
Candida albicans [5] = assay: Antifungal activity Candida albicans ATCC 10231 at 512 ug/ml by two-fold dilution method; assay type: functional, organism-based; details: dose 512.0 µg/ml; outline: as §2
[6] = Drug uptake in Candida glabrata cells assessed as increase in number of cells emitting green fluorescence measured after 10 to 30 mins by fluorescence based analysis; assay type: ADME, cell-based; details: nakaseomyces glabratus; time 10-30 min
Outline: (§3)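 Candida from overnight YPD culture were washed, grown in RPMI-1640 at 30 °C with shaking from OD660 0.1 to 0.3, then resuspended in PBS to OD660 0.2. Fluorescent conjugate added to 50 µg mL-1 final and incubated at 30 °C, 150 rpm. Samples taken over time, washed 4× in PBS, imaged by confocal microscopy (ex 438, em 527 nm).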

[7] = Drug localization in cytoplasm of Candida cells measured after 1 hr by confocal microscopy based analysis; assay type: ADME, cell-based; outline: as §3

| SMILES | MIC (Pichia kudriavzevii) | MIC (Candida albicans [2]) | MIC (Nakaseomyces glabratus) | MIC (Candida parapsilosis) | MIC (Debaryomyces hansenii) | MIC (Diutina rugosa) | MIC (Kluyveromyces marxianus) | MIC [4] | Drug uptake [6] | Drug uptake [7] | HC50 at 0.5 h [1] | hemolysis at 0.5 h [3] | Activity (Candida albicans [5]) |
| --- | --- | --- | --- | --- | --- | --- | --- | --- | --- | --- | --- | --- | --- |
| C[C@@H]1[C@H](O)[C@@H](C)/C=C/C=C/C=C/C=C/C=C/C=C/C=C/[C@H](O[C@@H]2O[C@H](C)[C@@H](O)[C@H](N)[C@@H]2O)C[C@@H]2O[C@](O)(C[C@@H](O)C[C@@H](O)[C@H](O)CC[C@@H](O)C[C@@H](O)CC(=O)O[C@H]1C)C[C@H](O)[C@H]2C(=O)O [AMPHOTERICIN B] | – | – | – | – | – | – | – | – | – | – | 3.46 µg/mL | – | – |
| CC(=O)Oc1cc(C)cc(C)c1C(C)(C)CC(=O)Oc1ncc(F)c(N)n1 | > 512 µg/mL | 16 µg/mL (≈ 42.6 µM) | 8 µg/mL (≈ 21.3 µM) | 4 µg/mL (≈ 10.7 µM) | 8 µg/mL (≈ 21.3 µM) | 32 µg/mL (≈ 85.2 µM) | 64 µg/mL (≈ 170 µM) | 16 µg/mL (≈ 42.6 µM) | – | – | – | < 5% | – |
| CCCCCCCCCCCCCCCCCC(=O)Oc1cc(C)cc(C)c1C(C)(C)CC(=O)NCCNc1ccc2c3c(cccc13)C(=O)N(CCCC)C2=O | – | – | – | – | – | – | – | – | – | – | – | – | inactive |
| CCCCN1C(=O)c2cccc3c(NCCNC(=O)CC(C)(C)c4c(C)cc(C)cc4OC(C)=O)ccc(c23)C1=O | – | – | – | – | – | – | – | – | – | – | – | – | inactive |
| CCCCCCCCCC(=O)Oc1cc(C)cc(C)c1C(C)(C)CC(=O)NCCNc1ccc2c3c(cccc13)C(=O)N(CCCC)C2=O | – | – | – | – | – | – | – | – | – | – | – | – | inactive |
| CCCCCCCCCCCC(=O)Oc1cc(C)cc(C)c1C(C)(C)CC(=O)NCCNc1ccc2c3c(cccc13)C(=O)N(CCCC)C2=O | – | – | – | – | – | – | – | – | – | – | – | – | inactive |
| CCCCCCCCCCCC(=O)Oc1cc(C)cc(C)c1C(C)(C)CC(=O)Oc1ncc(F)c(N)n1 | 256 µg/mL (≈ 496 µM) | 8 µg/mL (≈ 15.5 µM) | 4 µg/mL (≈ 7.76 µM) | 4 µg/mL (≈ 7.76 µM) | 4 µg/mL (≈ 7.76 µM) | 16 µg/mL (≈ 31 µM) | 64 µg/mL (≈ 124 µM) | 8 µg/mL (≈ 15.5 µM) | – | – | – | < 5% | – |
| CCCCCCCCCCCCCCCC(=O)Oc1cc(C)cc(C)c1C(C)(C)CC(=O)NCCNc1ccc2c3c(cccc13)C(=O)N(CCCC)C2=O | – | – | – | – | – | – | – | – | – | – | – | – | inactive |
| CCCCCCCCCCCCCC(=O)Oc1cc(C)cc(C)c1C(C)(C)CC(=O)NCCNc1ccc2c3c(cccc13)C(=O)N(CCCC)C2=O | – | – | – | – | – | – | – | – | – | – | – | – | inactive |
| CCCCCCCCCCCCCC(=O)Oc1cc(C)cc(C)c1C(C)(C)CC(=O)Oc1ncc(F)c(N)n1 | 512 µg/mL (≈ 942 µM) | 4 µg/mL (≈ 7.36 µM) | 2 µg/mL (≈ 3.68 µM) | 4 µg/mL (≈ 7.36 µM) | 4 µg/mL (≈ 7.36 µM) | 16 µg/mL (≈ 29.4 µM) | 32 µg/mL (≈ 58.9 µM) | 8 µg/mL (≈ 14.7 µM) | – | – | – | < 5% | – |
| CCCCCCCCCCCCCCCC(=O)Oc1cc(C)cc(C)c1C(C)(C)CC(=O)Oc1ncc(F)c(N)n1 | > 512 µg/mL | 16 µg/mL (≈ 28 µM) | 8 µg/mL (≈ 14 µM) | 8 µg/mL (≈ 14 µM) | 16 µg/mL (≈ 28 µM) | 64 µg/mL (≈ 112 µM) | 128 µg/mL (≈ 224 µM) | 32 µg/mL (≈ 56 µM) | – | – | – | < 5% | – |

Continued, in another order:

| MIC (Pichia kudriavzevii) | MIC (Candida albicans [2]) | MIC (Nakaseomyces glabratus) | MIC (Candida parapsilosis) | MIC (Debaryomyces hansenii) | MIC (Diutina rugosa) | MIC (Kluyveromyces marxianus) | MIC [4] | Drug uptake [6] | Drug uptake [7] | SMILES | HC50 at 0.5 h [1] | hemolysis at 0.5 h [3] | Activity (Candida albicans [5]) |
| --- | --- | --- | --- | --- | --- | --- | --- | --- | --- | --- | --- | --- | --- |
| 128 µg/mL (≈ 279 µM) | 8 µg/mL (≈ 17.4 µM) | 2 µg/mL (≈ 4.35 µM) | 4 µg/mL (≈ 8.7 µM) | 4 µg/mL (≈ 8.7 µM) | 16 µg/mL (≈ 34.8 µM) | 32 µg/mL (≈ 69.6 µM) | 8 µg/mL (≈ 17.4 µM) | – | – | CCCCCCCC(=O)Oc1cc(C)cc(C)c1C(C)(C)CC(=O)Oc1ncc(F)c(N)n1 | – | < 5% | – |
| 256 µg/mL (≈ 525 µM) | 8 µg/mL (≈ 16.4 µM) | 4 µg/mL (≈ 8.2 µM) | 4 µg/mL (≈ 8.2 µM) | 8 µg/mL (≈ 16.4 µM) | 16 µg/mL (≈ 32.8 µM) | 32 µg/mL (≈ 65.6 µM) | 8 µg/mL (≈ 16.4 µM) | – | – | CCCCCCCCCC(=O)Oc1cc(C)cc(C)c1C(C)(C)CC(=O)Oc1ncc(F)c(N)n1 | – | < 5% | – |
| > 512 µg/mL | 128 µg/mL (≈ 213 µM) | 32 µg/mL (≈ 53.3 µM) | 128 µg/mL (≈ 213 µM) | 256 µg/mL (≈ 427 µM) | > 512 µg/mL | 512 µg/mL (≈ 854 µM) | 256 µg/mL (≈ 427 µM) | – | – | CCCCCCCCCCCCCCCCCC(=O)Oc1cc(C)cc(C)c1C(C)(C)CC(=O)Oc1ncc(F)c(N)n1 | – | < 5% | – |
| > 512 µg/mL | 1 µg/mL (≈ 7.75 µM) | 0.5 µg/mL (≈ 3.87 µM) | 2 µg/mL (≈ 15.5 µM) | 1 µg/mL (≈ 7.75 µM) | 2 µg/mL (≈ 15.5 µM) | 1 µg/mL (≈ 7.75 µM) | 0.5 µg/mL (≈ 3.87 µM) | – | – | Nc1nc(=O)[nH]cc1F [FLUCYTOSINE] | – | – | – |
| – | – | – | – | – | – | – | – | Active | Active | CCCCCCCC(=O)Oc1cc(C)cc(C)c1C(C)(C)CC(=O)NCCNc1ccc2c3c(cccc13)C(=O)N(CCCC)C2=O | – | – | inactive |
